Source: the M2OR odorant receptor database

Legend:
Settings in all cases: stereoisomer not certain
UniProt Q8VG28 = molecular target: UniProt Q8VG28
Procedure, shortened: (§1)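 Whether a receptor–molecule pair is responsive (active) rests on the original authors' judgment that its measured signal was statistically different from baseline. Pairs without that judgment are non-responsive (inactive). Sources used varied assay methods, commonly transient luciferase assays in mammalian cell lines.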

UniProt Q8VF52 = molecular target: T1, UniProt Q8VF52
T1 sequence (whole entry): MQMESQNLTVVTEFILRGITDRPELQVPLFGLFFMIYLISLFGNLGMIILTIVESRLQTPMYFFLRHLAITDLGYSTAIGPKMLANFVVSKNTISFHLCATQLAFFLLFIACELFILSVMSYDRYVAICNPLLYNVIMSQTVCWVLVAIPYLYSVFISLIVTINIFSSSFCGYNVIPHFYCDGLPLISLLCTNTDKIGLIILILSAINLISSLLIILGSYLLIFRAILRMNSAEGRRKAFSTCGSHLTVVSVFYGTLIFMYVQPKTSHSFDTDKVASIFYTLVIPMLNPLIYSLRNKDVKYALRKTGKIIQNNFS
Procedure, shortened: as §1

UniProt Q8VFM8 = molecular target: T2, UniProt Q8VFM8
T2 sequence (whole entry): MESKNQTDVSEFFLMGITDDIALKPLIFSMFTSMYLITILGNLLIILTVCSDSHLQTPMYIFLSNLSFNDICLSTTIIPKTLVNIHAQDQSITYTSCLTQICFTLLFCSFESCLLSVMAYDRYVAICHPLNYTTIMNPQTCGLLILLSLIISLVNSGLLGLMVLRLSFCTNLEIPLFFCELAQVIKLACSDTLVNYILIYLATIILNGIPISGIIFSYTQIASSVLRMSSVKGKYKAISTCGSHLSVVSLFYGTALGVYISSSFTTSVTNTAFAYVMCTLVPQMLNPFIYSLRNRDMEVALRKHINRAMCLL
Procedure, shortened: as §1

UniProt Q8VFP5 = molecular target: T3, UniProt Q8VFP5
T3 sequence (whole entry): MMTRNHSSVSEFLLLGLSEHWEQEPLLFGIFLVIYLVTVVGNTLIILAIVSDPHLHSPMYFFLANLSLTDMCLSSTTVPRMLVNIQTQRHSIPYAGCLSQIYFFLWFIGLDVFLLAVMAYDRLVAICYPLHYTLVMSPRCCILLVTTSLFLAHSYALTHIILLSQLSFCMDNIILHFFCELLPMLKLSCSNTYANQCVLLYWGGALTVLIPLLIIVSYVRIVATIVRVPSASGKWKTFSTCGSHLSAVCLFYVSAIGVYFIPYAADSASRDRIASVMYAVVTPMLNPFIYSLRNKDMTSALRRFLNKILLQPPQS
Procedure, shortened: as §1

UniProt Q8VG01 = molecular target: T4, UniProt Q8VG01
T4 sequence (whole entry): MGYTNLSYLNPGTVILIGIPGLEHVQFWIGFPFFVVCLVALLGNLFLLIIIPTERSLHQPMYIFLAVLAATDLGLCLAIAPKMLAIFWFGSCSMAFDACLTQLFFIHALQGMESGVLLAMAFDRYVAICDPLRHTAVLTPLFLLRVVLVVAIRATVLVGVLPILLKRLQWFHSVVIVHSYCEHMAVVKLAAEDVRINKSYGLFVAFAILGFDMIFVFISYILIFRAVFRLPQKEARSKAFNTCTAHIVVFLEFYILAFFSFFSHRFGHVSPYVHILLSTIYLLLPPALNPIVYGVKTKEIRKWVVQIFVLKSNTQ
Procedure, shortened: as §1

UniProt Q8VG27 = molecular target: T5, UniProt Q8VG27
T5 sequence (whole entry): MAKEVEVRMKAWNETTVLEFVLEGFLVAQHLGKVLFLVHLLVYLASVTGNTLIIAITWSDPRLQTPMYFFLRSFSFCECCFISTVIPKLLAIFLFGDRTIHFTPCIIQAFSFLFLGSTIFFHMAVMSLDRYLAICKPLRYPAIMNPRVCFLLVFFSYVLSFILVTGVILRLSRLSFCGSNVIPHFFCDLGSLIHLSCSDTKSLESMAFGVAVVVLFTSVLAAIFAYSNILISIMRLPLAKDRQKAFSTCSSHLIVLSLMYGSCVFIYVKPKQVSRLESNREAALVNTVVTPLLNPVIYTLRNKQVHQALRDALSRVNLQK
Procedure, shortened: as §1

UniProt Q8VG53 = molecular target: T6, UniProt Q8VG53
T6 sequence (whole entry): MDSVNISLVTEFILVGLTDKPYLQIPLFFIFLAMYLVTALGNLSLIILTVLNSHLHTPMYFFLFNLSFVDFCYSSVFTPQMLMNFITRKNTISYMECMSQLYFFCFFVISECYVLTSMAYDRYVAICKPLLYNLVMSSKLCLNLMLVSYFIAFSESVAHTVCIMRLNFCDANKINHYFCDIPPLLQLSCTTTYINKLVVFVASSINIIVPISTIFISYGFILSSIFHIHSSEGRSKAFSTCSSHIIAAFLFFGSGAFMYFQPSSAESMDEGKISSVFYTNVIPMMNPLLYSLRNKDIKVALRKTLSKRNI
Procedure, shortened: as §1

UniProt Q8VG64 = molecular target: T7, UniProt Q8VG64
T7 sequence (whole entry): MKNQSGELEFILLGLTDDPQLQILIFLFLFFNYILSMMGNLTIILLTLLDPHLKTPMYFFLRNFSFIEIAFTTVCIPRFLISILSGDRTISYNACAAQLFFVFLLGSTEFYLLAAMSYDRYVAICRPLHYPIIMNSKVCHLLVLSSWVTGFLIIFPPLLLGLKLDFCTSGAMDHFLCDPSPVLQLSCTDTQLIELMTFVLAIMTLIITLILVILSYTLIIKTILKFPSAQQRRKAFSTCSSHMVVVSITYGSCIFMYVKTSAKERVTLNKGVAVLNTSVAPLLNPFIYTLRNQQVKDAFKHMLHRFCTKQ
Procedure, shortened: as §1

UniProt Q8VGB9 = molecular target: T8, UniProt Q8VGB9
T8 sequence (whole entry): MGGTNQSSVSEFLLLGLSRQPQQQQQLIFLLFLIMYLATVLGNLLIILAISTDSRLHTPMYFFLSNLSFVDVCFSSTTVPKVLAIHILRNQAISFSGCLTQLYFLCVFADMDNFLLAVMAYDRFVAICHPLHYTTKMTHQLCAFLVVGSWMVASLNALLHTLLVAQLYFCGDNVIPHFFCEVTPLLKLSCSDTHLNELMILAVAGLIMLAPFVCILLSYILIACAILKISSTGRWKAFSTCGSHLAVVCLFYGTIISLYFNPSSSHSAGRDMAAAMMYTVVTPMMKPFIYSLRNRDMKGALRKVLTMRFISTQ
Procedure, shortened: as §1

UniProt Q8VGC6 = molecular target: T9, UniProt Q8VGC6
T9 sequence (whole entry): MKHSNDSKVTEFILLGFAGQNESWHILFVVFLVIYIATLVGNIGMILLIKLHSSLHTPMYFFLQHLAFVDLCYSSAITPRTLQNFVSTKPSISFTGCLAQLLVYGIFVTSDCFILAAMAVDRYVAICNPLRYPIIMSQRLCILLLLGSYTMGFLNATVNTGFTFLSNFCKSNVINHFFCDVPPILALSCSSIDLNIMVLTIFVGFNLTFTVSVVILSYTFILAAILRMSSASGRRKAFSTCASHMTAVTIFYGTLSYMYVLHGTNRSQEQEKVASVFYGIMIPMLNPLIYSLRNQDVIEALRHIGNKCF
Procedure, shortened: as §1

UniProt Q8VGJ3 = molecular target: T10, UniProt Q8VGJ3
T10 sequence (whole entry): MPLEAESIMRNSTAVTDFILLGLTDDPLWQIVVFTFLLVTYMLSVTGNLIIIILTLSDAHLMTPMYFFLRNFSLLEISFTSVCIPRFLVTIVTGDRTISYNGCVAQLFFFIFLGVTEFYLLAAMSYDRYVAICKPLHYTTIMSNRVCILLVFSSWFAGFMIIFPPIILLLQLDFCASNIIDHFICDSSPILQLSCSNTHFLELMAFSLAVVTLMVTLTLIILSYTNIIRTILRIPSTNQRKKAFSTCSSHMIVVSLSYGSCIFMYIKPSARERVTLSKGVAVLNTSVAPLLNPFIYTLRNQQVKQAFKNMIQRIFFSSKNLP
Procedure, shortened: as §1
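Further: active if original authors judged signal statistically different from baseline.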

Chain of UniProt Q8VG28 (Q8VG28 as listed by the source): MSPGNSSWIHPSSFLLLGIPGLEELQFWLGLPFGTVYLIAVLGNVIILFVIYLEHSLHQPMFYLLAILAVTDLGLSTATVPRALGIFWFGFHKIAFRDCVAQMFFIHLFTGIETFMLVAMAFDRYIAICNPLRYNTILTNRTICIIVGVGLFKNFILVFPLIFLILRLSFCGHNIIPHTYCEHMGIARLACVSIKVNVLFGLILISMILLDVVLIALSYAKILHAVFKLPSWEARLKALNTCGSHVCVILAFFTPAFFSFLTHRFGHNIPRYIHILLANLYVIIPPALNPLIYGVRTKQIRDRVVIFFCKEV

Compound: O=C(O)CCCCCCCBr
- odorant receptor agonist call (UniProt Q8VG28): active

Compound: CSSC
- odorant receptor agonist call (UniProt Q8VF52): inactive
- odorant receptor agonist call (UniProt Q8VFM8): inactive
- odorant receptor agonist call (UniProt Q8VFP5): inactive
- odorant receptor agonist call (UniProt Q8VG01): inactive
- odorant receptor agonist call (UniProt Q8VG27): inactive
- odorant receptor agonist call (UniProt Q8VG53): inactive
- odorant receptor agonist call (UniProt Q8VG64): inactive
- odorant receptor agonist call (UniProt Q8VGB9): inactive
- odorant receptor agonist call (UniProt Q8VGC6): inactive
- odorant receptor agonist call (UniProt Q8VGJ3): inactive
